Screening results as filed in PubChem.
Shown is part of a subset that was picked to be rich in hits.
A1 apoptosis 2 – blocks A1, raising caspase activity | 24,000 tested, under 10 active | MEF A1-2A-BIM cells, caspase-Glo luminescence, 3 h; percent of clofoctol response, DMSO zero | caspase activation, % (no concentration beside the values); in the data active = caspase activation above about 5.9%
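system = A1-2A-BIM-expressing MEF cells | quantity = 2500 MEF cells/well | dosing = 50 nL compound per well, pinned | schedule = overnight cell settling, then 3 h compound exposure, 37 °C | signal = luminescence from DEVD-luciferin Caspase-Glo reagent, 1:1 in 50 mM HEPES, 1 h RT | read-out = Caspase-3/7 activation, seen as rise in luminescence signal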
INS-1E ATP HTS – preserves ATP levels in cytokine-treated INS-1E cells; INS-1E cytokine-induced death, ATP luminescence, 48 h; normalised: neutral wells 0, positive control 100; protection from cytokine-induced ATP loss, % at 10 µM; 20,000 tested, 0.1% active;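 active = mean replicate protection from cytokine-induced ATP loss at least 50% and at least 75% of replicates each reaching 50%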
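Assay system: INS-1E rat cells / Quantity: 8000 cells per well / Medium: RPMI without phenol red, 5% FBS / Probe or stimulus: three-cytokine cocktail (IFN-γ, TNF-α, IL-1β) / Dosing: one compound concentration, pin transfer / Timing: 48 h co-treatment, 10 min post-lysis read / Technique: CellTiter-Glo luminescence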
T cruzi intra – blocks T. cruzi growth inside host cells; AID 651903; activity score (inhibition), % at 5.01 µM; 22,000 tested, 4.9% active; intracellular Trypanosoma cruzi in host cells, plate reader; in the data active = activity score above about 55%;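 also: parasites and compound incubated about four days before reading; 0% = median of neutral control wells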
Numbers without * were called inactive.

How did COc1ccc(S(=O)(=O)Nc2ccc3c(c2)C(=O)N([C@H](C)CO)C[C@H](C)[C@@H](CN(C)Cc2ccc(Cl)c(Cl)c2)OCCCC[C@H](C)O3)cc1 do in these assays?
A1 apoptosis 2: 0

What do the screens show for `CCCCN(CCCC)c1ccc(/C=N/NC(=O)CCCCCCC(=O)OC)cc1`?
A1 apoptosis 2: -1; INS-1E ATP HTS: -6; T cruzi intra: 58*

Results for O=C(NO)c1ccc(C(=O)N/N=C/c2cc(Br)ccc2O)cc1 ?
A1 apoptosis 2: 1; INS-1E ATP HTS: -48; T cruzi intra: -16

How did Cc1ccc(O)c(/C=N/NC(=O)c2ccccn2)c1 do in these assays?
INS-1E ATP HTS: -14; T cruzi intra: -7

What do the screens show for `C[C@@H]1CCCCO[C@@H](CN(C)C(=O)c2ccccc2)[C@@H](C)CN([C@H](C)CO)C(=O)c2cc(NC(=O)Nc3ccc(C(F)(F)F)cc3)ccc2O1`?
A1 apoptosis 2: 1; INS-1E ATP HTS: -2; T cruzi intra: 68*

What do the screens show for `C[C@H]1CN([C@@H](C)CO)C(=O)Cc2cc(NC(=O)Nc3ccc(C(F)(F)F)cc3)ccc2O[C@@H]1CN(C)CC1CC1`?
A1 apoptosis 2: 1; INS-1E ATP HTS: 4; T cruzi intra: -30

Results for Cc1cccc(CN(C)C[C@@H]2Oc3ncc(-c4cc5ccccc5o4)cc3C(=O)N([C@H](C)CO)C[C@@H]2C)c1 ?
A1 apoptosis 2: 0; T cruzi intra: 70*

How did C[C@@H]1CN([C@H](C)CO)C(=O)Cc2cc(NS(=O)(=O)c3ccccc3)ccc2O[C@H]1CN(C)Cc1ccc(Cl)c(Cl)c1 do in these assays?
A1 apoptosis 2: -1; INS-1E ATP HTS: -10; T cruzi intra: 73*

Results for Cc1ccc(S(=O)(=O)Nc2ccc3c(c2)CC(=O)N([C@H](C)CO)C[C@@H](C)[C@@H](CN(C)S(=O)(=O)c2ccccc2)O3)cc1 ?
INS-1E ATP HTS: 1; T cruzi intra: 69*

What do the screens show for `Cc1ccc(S(=O)(=O)Nc2ccc3c(c2)C(=O)N([C@H](C)CO)C[C@H](C)[C@@H](CN(C)Cc2ccc(Cl)c(Cl)c2)O3)cc1`?
INS-1E ATP HTS: -7; T cruzi intra: 9

What do the screens show for `C[C@@H]1CN([C@@H](C)CO)C(=O)c2cccc(NC(=O)CCCCCC(=O)Nc3ccccc3N)c2O[C@@H]1CN(C)Cc1ccccc1`?
INS-1E ATP HTS: 24; T cruzi intra: 19

What do the screens show for `COc1ccc(S(=O)(=O)N(C)C[C@H]2Oc3c(NC(=O)Nc4ccc(C(F)(F)F)cc4)cccc3C(=O)N([C@H](C)CO)C[C@@H]2C)cc1`?
A1 apoptosis 2: -1; INS-1E ATP HTS: -18; T cruzi intra: inconclusive

What do the screens show for `COc1cccc(S(=O)(=O)N(C)C[C@@H]2Oc3ncc(-c4cc5ccccc5o4)cc3C(=O)N([C@H](C)CO)C[C@@H]2C)c1`?
T cruzi intra: 53

Results for C[C@@H]1CN([C@H](C)CO)C(=O)c2cccc(NC(=O)c3nc4ccccc4s3)c2O[C@@H]1CN(C)Cc1ccc2c(c1)OCO2 ?
A1 apoptosis 2: 0; INS-1E ATP HTS: -20; T cruzi intra: -15

How did O=C(O)CCCCCC(=O)NN=C1CCCCCCC1 do in these assays?
A1 apoptosis 2: 0; INS-1E ATP HTS: 0; T cruzi intra: -12

What do the screens show for `COc1ccc(S(=O)(=O)Nc2ccc3c(c2)C(=O)N([C@H](C)CO)C[C@@H](C)[C@H](CN(C)Cc2ccc(C(F)(F)F)cc2)O3)cc1`?
A1 apoptosis 2: 0; T cruzi intra: 5

What do the screens show for `C[C@@H]1CN([C@@H](C)CO)C(=O)Cc2cc(NC(=O)Nc3ccccc3)ccc2O[C@@H]1CN(C)Cc1ccc(Oc2ccccc2)cc1`?
INS-1E ATP HTS: -74; T cruzi intra: 81*

Results for C[C@H](CO)N1C[C@H](C)[C@@H](CN(C)S(=O)(=O)c2cn(C)cn2)Oc2c(cccc2N(C)C)C1=O ?
A1 apoptosis 2: -1; INS-1E ATP HTS: 6; T cruzi intra: 59*

What do the screens show for `C[C@H]1CN([C@@H](C)CO)C(=O)c2cccc(NC(=O)c3nc4ccccc4s3)c2O[C@H]1CN(C)Cc1ccc(C(F)(F)F)cc1`?
A1 apoptosis 2: 1; INS-1E ATP HTS: -48; T cruzi intra: 49

What do the screens show for `C[C@H]1CN([C@@H](C)CO)C(=O)c2cc(NC(=O)Nc3ccc(C(F)(F)F)cc3)ccc2O[C@@H]1CN(C)CC1CCCCC1`?
A1 apoptosis 2: 1; INS-1E ATP HTS: -1; T cruzi intra: 5

What do the screens show for `COc1cccc(-n2cc(C(=O)NO)nn2)c1`?
A1 apoptosis 2: -1

What do the screens show for `C[C@@H]1CN([C@H](C)CO)C(=O)Cc2cc(NC(=O)Nc3ccc(F)cc3)ccc2O[C@@H]1CN(C)Cc1ccc(C(=O)Nc2ccccc2N)cc1`?
A1 apoptosis 2: 0; INS-1E ATP HTS: -15; T cruzi intra: 60*

Results for Cc1ccc(S(=O)(=O)Nc2ccc3c(c2)C(=O)N([C@H](C)CO)C[C@@H](C)[C@@H](CN(C)Cc2ccc(-c4ccccc4)cc2)O3)cc1 ?
A1 apoptosis 2: 3; INS-1E ATP HTS: -20; T cruzi intra: 30

Results for CC(C)=CCC[C@H](C)C/C=N/NC(=O)c1ccccn1 ?
A1 apoptosis 2: 2; INS-1E ATP HTS: 6; T cruzi intra: -9

How did C[C@H](CO)N1C[C@H](C)[C@@H](CN(C)Cc2ccccc2)Oc2ccc(NC(=O)Nc3ccc(C(F)(F)F)cc3)cc2CC1=O do in these assays?
A1 apoptosis 2: 0

Results for C[C@@H]1CN([C@@H](C)CO)C(=O)c2cc(NC(=O)Nc3ccc(C(F)(F)F)cc3)ccc2O[C@@H]1CN(C)S(=O)(=O)c1ccc(F)cc1 ?
A1 apoptosis 2: -1; INS-1E ATP HTS: -13; T cruzi intra: 68*

How did C[C@@H]1CN([C@H](C)CO)C(=O)Cc2cc(NC(=O)Cc3cn(C)c4ccccc34)ccc2O[C@H]1CN(C)Cc1ccc(Cl)c(Cl)c1 do in these assays?
INS-1E ATP HTS: -17; T cruzi intra: 63*

Results for COc1ccc(/C=N/NC(=O)CCCCCC(=O)NO)cc1O ?
A1 apoptosis 2: -1

How did COc1ccc(NC(=O)Nc2ccc3c(c2)CC(=O)N([C@@H](C)CO)C[C@H](C)[C@@H](CN(C)Cc2ccc(C(=O)Nc4ccccc4N)cc2)O3)cc1 do in these assays?
A1 apoptosis 2: -1; INS-1E ATP HTS: -6; T cruzi intra: 63*

Results for CC(C)(C)NC(=O)C(OC(=O)c1ccccc1)c1ccco1 (centres undefined) ?
A1 apoptosis 2: 0

Results for CN(C)CCCOc1ccc(/C=N/NC(=O)c2ccccc2O)cc1 ?
A1 apoptosis 2: -2; INS-1E ATP HTS: -3; T cruzi intra: 26

How did CCn1c2ccccc2c2cc(/C=N/NC(=O)CCCCCC(=O)Nc3ccccc3O)ccc21 do in these assays?
A1 apoptosis 2: 0

Results for C[C@H]1CN([C@@H](C)CO)C(=O)c2cccc(NC(=O)Nc3ccc(F)cc3)c2O[C@H]1CN(C)Cc1ccc(Cl)c(Cl)c1 ?
INS-1E ATP HTS: -12; T cruzi intra: -33

Results for COc1ccc(NC(=O)Nc2ccc3c(c2)C(=O)N([C@H](C)CO)C[C@H](C)[C@H](CN(C)Cc2ccc(Cl)c(Cl)c2)OCCCC[C@H](C)O3)cc1 ?
A1 apoptosis 2: -2

What do the screens show for `O=C(CCCCCC(=O)N/N=C/C1=CCCCC1)NO`?
A1 apoptosis 2: 1
